# Experimental data as given in ChEMBL document CHEMBL2021862, “5-imino-1,2,4-thiadiazoles: first small molecules as substrate competitive inhibitors of glycogen synthase kinase 3” (J Med Chem, 2012).
# Activity calls are given as the source filed them. The calls are words filed in the database; no cut-off is given here.
# What was measured:
# [1] = target: T1, Glycogen synthase kinase-3 beta (Homo sapiens, UniProt P49841); assay: Inhibition of human recombinant GSK3beta at 10 uM after 30 mins by luminescence assay in presence of ATP
# In short: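 Human recombinant GSK-3β (20 ng) with prephosphorylated polypeptide substrate 25 μM and ATP 1 μM in 50 mM HEPES pH 7.5, 1 mM EDTA, 1 mM EGTA, 15 mM Mg acetate. Final DMSO ≤1%. Incubated 30 min at 30 °C, stopped with Kinase-Glo reagent, and luminescence read after 10 min. Inhibition is relative to the no-inhibitor maximum. IC50 is the concentration giving 50% activity loss.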
# Target sequence in this assay (P49841 whole entry, looked up): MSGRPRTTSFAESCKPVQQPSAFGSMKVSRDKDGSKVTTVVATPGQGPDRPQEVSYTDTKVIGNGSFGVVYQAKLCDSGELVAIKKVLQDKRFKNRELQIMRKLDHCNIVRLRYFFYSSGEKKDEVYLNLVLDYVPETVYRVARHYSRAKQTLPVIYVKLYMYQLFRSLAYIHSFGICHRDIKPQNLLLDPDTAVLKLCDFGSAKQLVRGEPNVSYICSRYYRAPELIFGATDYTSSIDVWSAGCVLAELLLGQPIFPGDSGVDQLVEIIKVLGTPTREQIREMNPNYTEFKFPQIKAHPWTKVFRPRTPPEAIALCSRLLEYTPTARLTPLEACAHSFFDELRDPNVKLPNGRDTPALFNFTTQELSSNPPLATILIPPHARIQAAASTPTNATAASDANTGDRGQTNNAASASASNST
# [2] = target: T1, Glycogen synthase kinase-3 beta; assay: Inhibition of human recombinant GSK3beta after 30 mins by luminescence assay in presence of ATP
# Target sequence in this assay (P49841 whole entry): as the sequence (P49841 whole entry, looked up) above
# [3] = Effective permeability across porcine polar brain lipid after 4 hrs by PAMPA; settings: pig; for Papp at 4 h: PAMPA; for Peff: pampa, 4 h
# Astrocyte = assay: Neuroprotective activity in rat astrocytes assessed as decrease in LPS-induced nitrite production at 28 to 52 ug/ml after 24 hrs administered 1 hr before LPS challenge by Griess method; format: functional, cell-based
# In short: (§1)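 Astrocytes and microglia were from neonatal (P2) rat cortex, separated by shaking; microglia received 10 ng/mL GM-CSF. Purity >98% (OX42/GFAP). Cells were pretreated 1 h with compound, then given LPS for 24 h. Supernatant was mixed 1:1 with Griess reagent, left 15 min at room temperature, and absorbance read at 492/540 nm.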
# Cortical neurone = assay: Neuroprotective activity in rat cortical neurons assessed as decrease in LPS-induced nitrite production at 28 to 52 ug/ml after 24 hrs administered 1 hr before LPS challenge by Griess method; format: functional
# In short: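 Cortical neurons from E18 rats were grown in Neurobasal/B-27 at 37 °C, 5% CO2 for 1 week. They were pretreated 1 h with compound, then exposed to supernatant from LPS-stimulated microglia. After 24 h, nitrite in the medium was measured by Griess reaction (equal volume reagent, 15 min room temperature, absorbance 492/540 nm).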
# NSC = assay: Neurogenic activity in rat hippocampal NSC assessed as increase in beta-tubulin after 24 hrs by DAPI staining-based immunocytometric analysis; format: functional, cell-based; settings: Hippocampus
# In short: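 Neurospheres from adult rat hippocampus were expanded in DMEM/F12 with EGF and FGF (10 ng/mL each) and B27, and treated with compound. Spheres were plated on poly-L-lysine without growth factors. Cells were fixed in 4% paraformaldehyde, permeabilized with 0.1% Triton X-100, stained with anti-β-tubulin (Tuj1) and an Alexa secondary, counterstained with DAPI, and imaged by confocal microscopy.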
# Microglia = assay: Neuroprotective activity in rat microglia cells assessed as decrease in LPS-induced nitrite production at 28 to 52 ug/ml after 24 hrs administered 1 hr before LPS challenge by Griess method; format: functional, cell-based; in short: as §1
# [4] = target: T1, Glycogen synthase kinase-3 beta; assay: Non-competitive inhibition of human recombinant GSK3beta at 10 uM after 30 mins by Michaelis-Menten equation in presence of 1 to 50 uM ATP; settings: 0.4 to 2 uM, in the assay text read “at 0.4 to 2 uM” for “at 10 uM”
# In short: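 Double-reciprocal kinetics on GSK-3β using the ADP-Glo kinase assay. ATP was varied from 1 to 50 μM and inhibitor from 0.4 to 2 μM, with GS-2 fixed at 12.5 μM. Each point is the mean of two experiments, each run in duplicate.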
# Target sequence in this assay (P49841 whole entry, looked up): as above
# [5] = target: T1, Glycogen synthase kinase-3 beta; assay: Competitive inhibition of human recombinant GSK3beta at 0.5 to 2.5 uM after 30 mins by Michaelis-Menten equation in presence of 1 uM ATP
# Target sequence in this assay (P49841 whole entry, looked up): as above
inhibition [1],IC50 [2] [nM],Compound,other results
> 60%,500,Br.CCOC(=O)C/N=c1\nc(-c2ccc(OC)cc2)n(-c2ccccc2)s1,Papp at 4 h [3]: 4 ×10⁻⁶ cm/s
inactive,–,COc1ccc(/N=C(/NC(=S)NCc2cccnc2)c2ccccc2)cc1,–
inactive,–,COc1ccc(/C(=N\c2ccccc2)NC(=S)Nc2ccccc2)cc1,–
> 60%,1200,Br.COc1ccc(-c2n/c(=N\CCO)sn2-c2ccccc2)cc1,Papp at 4 h [3]: 13.7 ×10⁻⁶ cm/s
–,–,CNCCCN1c2ccccc2CCc2ccccc21 [DESIPRAMINE],Papp at 4 h [3]: 14.9 ×10⁻⁶ cm/s
> 60%,–,Br.c1ccc(/N=c2/nc(-c3ccccc3)n(-c3ccccc3)s2)cc1,Peff [3]: ND(Insoluble)
–,–,CN1C(C(=O)Nc2ccccn2)=C(O)c2ccccc2S1(=O)=O [PIROXICAM],Papp at 4 h [3]: 1.7 ×10⁻⁶ cm/s
> 60%,–,c1ccc(-n2s/c(=N/Cc3cccnc3)nc2-c2cccc3ccccc23)cc1 [listing 1 of 3 here],–
> 60%,4600,Br.COc1ccc(-n2s/c(=N/CCO)nc2-c2ccccc2)cc1,Activity (Astrocyte): Active; Activity (Cortical neurone): Active; Activity (NSC): Active; Papp at 4 h [3]: 13.4 ×10⁻⁶ cm/s; Activity (Microglia): Active
–,2100,c1ccc(-n2s/c(=N/Cc3cccnc3)nc2-c2cccc3ccccc23)cc1 [listing 2 of 3 here],–
> 60%,–,c1ccc(/N=c2\nc(-c3ccccc3)n(-c3ccccc3)s2)cc1,Peff [3]: ND(Insoluble)
inactive,–,S=C(N/C(=N/c1ccccc1)c1ccccc1)Nc1ccccn1,–
inactive,–,C/C(=N\c1ccccc1)NC(=S)NCc1cccnc1,–
inactive,–,S=C(N/C(=N/c1ccccc1)c1ccccc1)NC1CCCCC1,–
inactive,–,NC(=S)N/C(=N/c1ccccc1)c1ccccc1,–
> 60%,–,CCOC(=O)C/N=c1\nc(-c2ccccc2)n(-c2ccccc2)s1 [listing 1 of 2 here],Activity (Astrocyte): Active; Activity (Cortical neurone): Active; Activity (NSC): Active; Activity (Microglia): Active
–,7000,Br.CCOC(=O)C/N=c1\nc(-c2ccccc2)n(-c2ccccc2)s1,Papp at 4 h [3]: 6.2 ×10⁻⁶ cm/s
> 60%,800,CCCCCc1n/c(=N\Cc2cccnc2)sn1-c1ccccc1,–
> 60%,1000,CCOC(=O)C/N=c1\nc(-c2ccccc2)n(-c2ccc([N+](=O)[O-])cc2)s1,–
> 60%,300,Br.OCC/N=c1\nc(-c2cccc3ccccc23)n(-c2ccccc2)s1,Papp at 4 h [3]: 10.2 ×10⁻⁶ cm/s
inactive,–,S=C(NCc1cccnc1)N/C(=N/c1ccccc1)c1cccc2ccccc12,–
> 60%,1300,Br.c1ccc(-c2n/c(=N\Cc3cccnc3)sn2-c2ccccc2)cc1,Activity (Astrocyte): Active; inhibition [4]: Active; Activity (Cortical neurone): Active; Activity (NSC): Active; Papp at 4 h [3]: 10.7 ×10⁻⁶ cm/s; inhibition [5]: Active; Activity (Microglia): Active

inhibition [1],IC50 [2] [nM],Compound,other results
inactive,–,CCCCC/C(=N\c1ccccc1)NC(=S)NCc1cccnc1,–
inactive,–,S=C(NCc1cccnc1)N/C(=N/c1cccc2ccccc12)c1ccccc1,–
inactive,–,S=C(NCc1cccnc1)N/C(=N/c1ccccc1)c1ccccc1,–
inactive,–,CCOC(=O)CNC(=S)N/C(=N/c1ccccc1)c1ccccc1,–
> 60%,300,OCC/N=c1\nc(-c2ccccc2)n(-c2cccc3ccccc23)s1,–
inactive,–,O=[N+]([O-])c1ccc(/N=C(/NC(=S)NCc2cccnc2)c2ccccc2)cc1,–
inactive,–,FC(F)(F)c1ccc(/C(=N\c2ccccc2)NC(=S)NCc2cccnc2)cc1,–
> 60%,1200,Br.COc1ccc(-c2n/c(=N\Cc3cccnc3)sn2-c2ccccc2)cc1,Papp at 4 h [3]: 4.8 ×10⁻⁶ cm/s
> 60%,–,CCCCC/N=c1\nc(-c2ccc(OC)cc2)n(-c2ccccc2)s1 [listing 1 of 2 here],–
–,–,Cn1c(=O)c2c(ncn2C)n(C)c1=O [CAFFEINE],Papp at 4 h [3]: 1.6 ×10⁻⁶ cm/s
inactive,–,COc1ccc(/N=C(/NC(=S)NCCO)c2ccccc2)cc1,–
> 60%,2000,Br.CCOC(=O)C/N=c1\nc(-c2ccccc2)n(-c2ccc(OC)cc2)s1,Papp at 4 h [3]: 4.4 ×10⁻⁶ cm/s
–,2000,Br.OCC/N=c1\nc(-c2ccccc2)n(-c2ccccc2)s1,Papp at 4 h [3]: 15.8 ×10⁻⁶ cm/s
> 60%,600,Br.Cc1n/c(=N\Cc2cccnc2)sn1-c1ccccc1,Papp at 4 h [3]: 5.3 ×10⁻⁶ cm/s
inactive,–,OCCNC(=S)N/C(=N/c1ccccc1)c1cccc2ccccc12,–
> 60%,1100,c1ccc(Cn2s/c(=N/Cc3cccnc3)nc2-c2ccccc2)cc1,–
> 60%,2100,Br.c1ccc(-c2n/c(=N\C3CCCCC3)sn2-c2ccccc2)cc1,Peff [3]: ND(Insoluble)
inactive,–,COc1ccc(/C(=N\c2ccccc2)NC(=S)NCCO)cc1,–
–,300,CCCCC/N=c1\nc(-c2ccc(OC)cc2)n(-c2ccccc2)s1 [listing 2 of 2 here],–
inactive,–,CCCCCNC(=S)N/C(=N/c1ccccc1)c1ccccc1,–
–,900,c1ccc(-n2s/c(=N/Cc3cccnc3)nc2-c2cccc3ccccc23)cc1 [listing 3 of 3 here],–
inactive,–,S=C(NCc1cccnc1)N/C(=N/Cc1ccccc1)c1ccccc1,–

inhibition [1],IC50 [2] [nM],Compound,other results
> 60%,1000,O=[N+]([O-])c1ccc(-n2s/c(=N/Cc3cccnc3)nc2-c2ccccc2)cc1,–
–,1800,CCOC(=O)C/N=c1\nc(-c2ccccc2)n(-c2ccccc2)s1 [listing 2 of 2 here],–
inactive,–,COc1ccc(/C(=N\c2ccccc2)NC(=S)NCc2cccnc2)cc1,–
> 60%,4100,Br.COc1ccc(-n2s/c(=N/Cc3cccnc3)nc2-c2ccccc2)cc1,Papp at 4 h [3]: 6.3 ×10⁻⁶ cm/s
inactive,–,S=C(N/C(=N/c1ccccc1)c1ccccc1)Nc1ccccc1,–
> 60%,–,OCC/N=c1\nc(-c2ccccc2)n(-c2ccccc2)s1,Activity (Astrocyte): Active; inhibition [4]: Active; Activity (Cortical neurone): Active; Activity (NSC): Active; inhibition [5]: Active; Activity (Microglia): Active
> 60%,1600,Br.FC(F)(F)c1ccc(-c2n/c(=N\Cc3cccnc3)sn2-c2ccccc2)cc1,Peff [3]: ND(Insoluble)
inactive,–,CCOC(=O)CNC(=S)N/C(=N/c1ccc(OC)cc1)c1ccccc1,–
inactive,–,S=C(NCCN1CCOCC1)N/C(=N/c1ccccc1)c1ccccc1,–
inactive,–,OCCNC(=S)N/C(=N/c1ccccc1)c1ccccc1,–
inactive,–,CCCCCNC(=S)N/C(=N/c1ccccc1)c1ccc(OC)cc1,–
> 60%,900,Br.c1ccc(-c2n/c(=N\CCN3CCOCC3)sn2-c2ccccc2)cc1,inhibition [4]: Active; Papp at 4 h [3]: 7.2 ×10⁻⁶ cm/s; inhibition [5]: Active
inactive,–,CCOC(=O)CNC(=S)N/C(=N/c1ccc([N+](=O)[O-])cc1)c1ccccc1,–
–,600,Cl.OCC/N=c1\nc(-c2ccccc2)n(-c2ccccc2)s1,Papp at 4 h [3]: 13.6 ×10⁻⁶ cm/s
inactive,–,OCCNC(=S)N/C(=N/c1cccc2ccccc12)c1ccccc1,–
inactive,–,CCOC(=O)CNC(=S)N/C(=N/c1ccccc1)c1ccc(OC)cc1,–
> 60%,1400,CCCCC/N=c1\nc(-c2ccccc2)n(-c2ccccc2)s1,–
> 60%,2000,c1ccc(-c2n/c(=N\Cc3cccnc3)sn2-c2cccc3ccccc23)cc1,–
–,1100,CCCCC/N=c1\nc(-c2ccc(OC)cc2)n(-c2ccccc2)s1.Cl,Papp at 4 h [3]: 8.5 ×10⁻⁶ cm/s
14%,–,c1ccc(/N=C(/N=c2/nc3ccccn3s2)c2ccccc2)cc1,–
> 60%,1100,Br.COc1ccc(-c2n/c(=N\c3ccccc3)sn2-c2ccccc2)cc1,Peff [3]: ND(Insoluble)
> 60%,600,Br.N=c1nc(-c2ccccc2)n(-c2ccccc2)s1,Papp at 4 h [3]: 9.1 ×10⁻⁶ cm/s
